Assay results taken from ChEMBL document CHEMBL4004881, “Perfluorinated hydroxamic acids are potent and selective inhibitors of HDAC-like enzymes from Pseudomonas aeruginosa” (Bioorg Med Chem Lett, 2017).

Assays:
[1] = Inhibition of Pseudomonas aeruginosa PA0321 using Boc-Lys(trifluoroacetyl)-AMC as substrate preincubated for 30 mins followed by substrate addition measured after 60 mins by trypsin-based fluorescence assay
[2] = Inhibition of Pseudomonas aeruginosa PA1409 using Boc-Lys(trifluoroacetyl)-AMC as substrate preincubated for 30 mins followed by substrate addition measured after 60 mins by trypsin-based fluorescence assay
[3] = Inhibition of Pseudomonas aeruginosa PA3774 using Boc-Lys(trifluoroacetyl)-AMC as substrate preincubated for 30 mins followed by substrate addition measured after 60 mins by trypsin-based fluorescence assay
[4] = molecular target: Histone deacetylase 4 (Homo sapiens, UniProt P56524); experiment: Inhibition of human HDAC4 using Boc-Lys(trifluoroacetyl)-AMC as substrate preincubated for 30 mins followed by substrate addition measured after 60 mins by trypsin-based fluorescence assay
[5] = molecular target: Histone deacetylase 5 (Homo sapiens, UniProt Q9UQL6); experiment: Inhibition of human HDAC5 using Boc-Lys(trifluoroacetyl)-AMC as substrate preincubated for 30 mins followed by substrate addition measured after 60 mins by trypsin-based fluorescence assay
[6] = Inhibition of Bordetella HDAH using Boc-Lys(trifluoroacetyl)-AMC as substrate preincubated for 30 mins followed by substrate addition measured after 60 mins by trypsin-based fluorescence assay
Summary of the method: (§1)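 Bacterial HDAH activity was measured by a fluorogenic assay in which the deacetylated substrate is converted to fluorescent dye by trypsin. Ki was calculated via Cheng-Prusoff from IC50 values, which were fitted to dose-response curves spanning 10 ligand concentrations.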

[7] = Inhibition of Alcaligenes HDAH using Boc-Lys(trifluoroacetyl)-AMC as substrate preincubated for 30 mins followed by substrate addition measured after 60 mins by trypsin-based fluorescence assay; summary of the method: as §1

Sequence of Histone deacetylase 4 (P56524 whole entry): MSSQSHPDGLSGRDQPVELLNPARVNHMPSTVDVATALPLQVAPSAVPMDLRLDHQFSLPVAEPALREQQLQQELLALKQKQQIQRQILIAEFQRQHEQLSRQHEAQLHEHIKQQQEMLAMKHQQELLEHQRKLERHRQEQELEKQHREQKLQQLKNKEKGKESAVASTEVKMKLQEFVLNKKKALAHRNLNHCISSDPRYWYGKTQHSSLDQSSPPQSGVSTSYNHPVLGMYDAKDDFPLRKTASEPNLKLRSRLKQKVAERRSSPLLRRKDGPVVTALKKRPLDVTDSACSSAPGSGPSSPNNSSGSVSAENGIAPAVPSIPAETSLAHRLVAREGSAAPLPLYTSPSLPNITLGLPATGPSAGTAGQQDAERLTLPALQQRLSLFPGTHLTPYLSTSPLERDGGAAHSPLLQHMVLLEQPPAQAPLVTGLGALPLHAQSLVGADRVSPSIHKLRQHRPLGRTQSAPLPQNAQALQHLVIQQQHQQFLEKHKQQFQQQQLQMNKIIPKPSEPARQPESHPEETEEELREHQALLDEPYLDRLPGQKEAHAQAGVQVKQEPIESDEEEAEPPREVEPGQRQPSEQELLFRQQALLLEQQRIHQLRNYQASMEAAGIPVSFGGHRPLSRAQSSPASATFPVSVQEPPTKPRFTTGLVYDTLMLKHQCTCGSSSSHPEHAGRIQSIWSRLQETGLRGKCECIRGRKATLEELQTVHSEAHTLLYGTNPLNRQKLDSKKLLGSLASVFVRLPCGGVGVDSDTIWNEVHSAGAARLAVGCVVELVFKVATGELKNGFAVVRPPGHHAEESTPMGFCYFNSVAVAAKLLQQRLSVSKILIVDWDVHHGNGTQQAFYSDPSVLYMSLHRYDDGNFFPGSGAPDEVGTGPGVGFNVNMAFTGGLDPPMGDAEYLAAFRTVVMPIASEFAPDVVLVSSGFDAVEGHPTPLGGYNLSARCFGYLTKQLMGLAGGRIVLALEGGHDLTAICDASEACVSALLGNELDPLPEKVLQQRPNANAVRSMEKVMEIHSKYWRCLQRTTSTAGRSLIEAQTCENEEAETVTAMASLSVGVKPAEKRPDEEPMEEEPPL
Sequence of Histone deacetylase 5 (Q9UQL6 whole entry): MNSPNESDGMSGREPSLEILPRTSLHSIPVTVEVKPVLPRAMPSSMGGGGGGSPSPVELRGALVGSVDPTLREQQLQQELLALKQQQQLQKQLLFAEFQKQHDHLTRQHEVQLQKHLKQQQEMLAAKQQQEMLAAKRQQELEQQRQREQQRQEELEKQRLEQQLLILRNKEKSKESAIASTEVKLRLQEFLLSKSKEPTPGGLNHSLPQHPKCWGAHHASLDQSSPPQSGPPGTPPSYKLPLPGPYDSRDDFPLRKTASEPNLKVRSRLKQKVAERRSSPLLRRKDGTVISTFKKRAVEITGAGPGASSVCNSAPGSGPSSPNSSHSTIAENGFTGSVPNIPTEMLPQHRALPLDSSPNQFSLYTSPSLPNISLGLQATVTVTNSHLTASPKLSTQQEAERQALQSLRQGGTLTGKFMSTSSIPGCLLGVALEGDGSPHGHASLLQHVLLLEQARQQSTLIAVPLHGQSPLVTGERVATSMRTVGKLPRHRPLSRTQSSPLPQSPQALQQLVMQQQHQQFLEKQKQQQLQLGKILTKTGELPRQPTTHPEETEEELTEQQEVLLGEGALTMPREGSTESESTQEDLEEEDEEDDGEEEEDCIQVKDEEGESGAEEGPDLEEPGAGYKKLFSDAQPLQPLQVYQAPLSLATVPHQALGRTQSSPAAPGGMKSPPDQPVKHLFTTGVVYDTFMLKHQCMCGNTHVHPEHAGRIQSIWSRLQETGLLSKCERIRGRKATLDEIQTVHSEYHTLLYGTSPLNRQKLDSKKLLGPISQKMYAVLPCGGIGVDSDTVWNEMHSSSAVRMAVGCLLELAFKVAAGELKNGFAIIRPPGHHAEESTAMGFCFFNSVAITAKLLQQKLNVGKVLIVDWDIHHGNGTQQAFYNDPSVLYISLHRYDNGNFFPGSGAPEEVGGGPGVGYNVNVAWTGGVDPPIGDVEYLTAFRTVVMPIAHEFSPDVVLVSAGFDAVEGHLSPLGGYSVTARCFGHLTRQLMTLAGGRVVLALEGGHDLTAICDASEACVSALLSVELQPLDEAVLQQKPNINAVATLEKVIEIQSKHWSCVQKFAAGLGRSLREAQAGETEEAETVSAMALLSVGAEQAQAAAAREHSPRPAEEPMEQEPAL

Compound	Ki [1]	Ki [2]	Ki [3]	Ki [4]	Ki [5]	Ki [6]	Ki [7]
O=C(NO)C(F)(F)C(F)(F)C(F)(F)C(F)(F)C(F)(F)C(F)(F)C(=O)Nc1ccccc1	0.7 µM	2.6 µM	22 nM	> 50 µM	13 µM	–	–
Cc1ccc(NC(=O)C(F)(F)C(F)(F)C(F)(F)C(F)(F)C(F)(F)C(F)(F)C(=O)NO)cc1	2.3 µM	6.2 µM	190 nM	> 50 µM	> 50 µM	–	–
O=C(NO)C(F)(F)C(F)(F)C(F)(F)C(F)(F)C(F)(F)C(F)(F)C(=O)Nc1ccc(Cl)cc1	2.1 µM	5.7 µM	170 nM	> 50 µM	> 50 µM	86 nM	86 nM
CC(=O)Nc1ccc(NC(=O)C(F)(F)C(F)(F)C(F)(F)C(F)(F)C(F)(F)C(F)(F)C(=O)NO)cc1	3.6 µM	7.6 µM	320 nM	> 50 µM	> 50 µM	–	–
N#Cc1ccc(NC(=O)C(F)(F)C(F)(F)C(F)(F)C(F)(F)C(F)(F)C(F)(F)C(=O)NO)cc1	2.8 µM	7.1 µM	320 nM	> 50 µM	> 50 µM	–	–
O=C(NO)C(F)(F)C(F)(F)C(F)(F)C(F)(F)C(F)(F)C(F)(F)C(=O)Nc1ccc(I)cc1	1.1 µM	4.1 µM	46 nM	> 50 µM	> 50 µM	–	–
O=C(NO)C(F)(F)C(F)(F)C(F)(F)C(F)(F)C(F)(F)C(F)(F)C(=O)Nc1ccc(-c2ccccc2)cc1	1.5 µM	3.1 µM	46 nM	> 50 µM	> 50 µM	–	–
CCc1cccc(NC(=O)C(F)(F)C(F)(F)C(F)(F)C(F)(F)C(F)(F)C(F)(F)C(=O)NO)c1	2.1 µM	6.7 µM	240 nM	> 50 µM	> 50 µM	–	–
O=C(NO)C(F)(F)C(F)(F)C(F)(F)C(F)(F)C(F)(F)C(F)(F)C(=O)Nc1ccc2ccc3cccc4ccc1c2c34	4.1 µM	16 µM	230 nM	> 50 µM	> 50 µM	–	–
O=C(NO)C(F)(F)C(F)(F)C(F)(F)C(F)(F)C(F)(F)C(F)(F)C(=O)Nc1nc(-c2ccccc2)cs1	8.5 µM	> 50 µM	12000 nM	> 50 µM	> 50 µM	–	–
O=C(NO)C(F)(F)C(F)(F)C(F)(F)C(F)(F)C(F)(F)C(F)(F)C(=O)Nc1ccc(-c2cnnn2-c2ccccc2)cc1	22 µM	15 µM	3100 nM	> 50 µM	> 50 µM	–	–
O=C(NO)C(F)(F)C(F)(F)C(F)(F)C(F)(F)C(F)(F)C(F)(F)C(=O)Nc1cccc2ccccc12	7 µM	21 µM	350 nM	> 50 µM	> 50 µM	–	–
O=C(NO)C(F)(F)C(F)(F)C(F)(F)C(F)(F)C(F)(F)C(F)(F)C(=O)Nc1cccc(-c2ccccc2)c1	1.5 µM	4.4 µM	100 nM	> 50 µM	> 50 µM	–	–
O=C(NO)C(F)(F)C(F)(F)C(F)(F)C(F)(F)C(F)(F)C(F)(F)C(=O)Nc1ccc2ccccc2c1	1.2 µM	3.8 µM	530 nM	> 50 µM	> 50 µM	–	–
O=C(NO)C(F)(F)C(F)(F)C(F)(F)C(F)(F)C(F)(F)C(F)(F)C(=O)Nc1ccccc1-c1ccccc1	12 µM	17 µM	1100 nM	> 50 µM	> 50 µM	–	–
O=C(NO)C(F)(F)C(F)(F)C(F)(F)C(F)(F)C(F)(F)C(F)(F)C(=O)Nc1ccc2cc3ccccc3cc2c1	24 µM	> 50 µM	2000 nM	> 50 µM	> 50 µM	–	–
O=C(NO)C(F)(F)C(F)(F)C(F)(F)C(F)(F)C(F)(F)C(F)(F)C(=O)Nc1cc2ccccc2c2ccccc12	6 µM	11 µM	250 nM	> 50 µM	> 50 µM	–	–
O=C(NO)C(F)(F)C(F)(F)C(F)(F)C(F)(F)C(F)(F)C(F)(F)C(=O)Nc1cccc2cc3ccccc3cc12	9 µM	11 µM	1100 nM	> 50 µM	> 50 µM	–	–
O=C(Nc1ccccc1)C(F)(F)C(F)(F)C(F)(F)C(F)(F)C(F)(F)C(F)(F)C(=O)Nc1ccccc1	> 50 µM	> 50 µM	10000 nM	> 50 µM	> 50 µM	–	–
O=C(NO)C(F)(F)C(F)(F)C(F)(F)C(F)(F)C(F)(F)C(F)(F)C(=O)Nc1cccc(-c2cn(-c3ccccc3)nn2)c1	> 50 µM	> 50 µM	2600 nM	> 50 µM	> 50 µM	–	–
